The values that follow come from ChEMBL document CHEMBL1146563, “CT2108A and B: New fatty acid synthase inhibitors as antifungal agents” (J Nat Prod, 2003).

Values after ≈ are worked out from the molar mass of the structure shown. Active and inactive are the calls of the source. The rule behind the calls is not given here. A value given as a limit tells only on which side of the number the result lay.

One test addresses Fatty acid synthase (Homo sapiens, UniProt P49327). In words: Inhibition of FAS in human ZR-75-1 cells by spectrophotometry. It counts as cell-based.
Test [1] deals with Papiliotrema laurentii. In words: Antifungal activity against Cryptococcus laurentii after 24 hrs. In kind it is functional. In outline:
(§1)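 Minimum inhibitory concentration against clinical isolates, read at 24 h and at 48 h. Isolates tested: C. albicans 4, C. tropicalis 1, C. lusitaniae 3, C. guilliermondii 1, C. krusei 3, C. glabrata 3, C. parapsilosis 4, C. dubliniensis 2, S. cerevisiae 4, Cryptococcus neoformans 2, Cryptococcus laurentii 2.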

For test [2], the system named is Candida albicans. In words: Antifungal activity against Candida albicans assessed as clear zone of inhibition by disk diffusion assay. It counts as functional. In outline:
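Disk diffusion on C. albicans; the zone of inhibition is measured in mm.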

Test [3] relates to Nakaseomyces glabratus. In words: Antifungal activity against Candida glabrata after 24 hrs. It counts as functional. In outline: as §1
In test [4] the test system is Candida albicans. In words: Antifungal activity against Candida albicans after 24 hrs. It counts as functional. In a few lines:
as §1

Test [5] relates to Candida dubliniensis. In words: Antifungal activity against Candida dubliniensis after 24 hrs. In kind it is functional. In outline:
as §1

Test [6] relates to Clavispora lusitaniae. In words: Antifungal activity against Candida lusitaniae after 24 hrs. It counts as functional. In outline: as §1
Test [7] relates to Candida albicans. In words: Antifungal activity against Candida albicans by microdilution spectrophotometric method. In kind it is functional. (Dilution methods test growth across graded concentrations, often in twofold steps.)
The subject of test [8] is Saccharomyces cerevisiae. In words: Antifungal activity against Saccharomyces cerevisiae after 48 hrs. It counts as functional. In a few lines:
as §1

Test [9] relates to Candida parapsilosis. In words: Antifungal activity against Candida parapsilosis after 24 hrs. In kind it is functional. Particulars: Lodderomyces parapsilosis. In outline:
as §1

Test [10] has as its system Pichia kudriavzevii. In words: Antifungal activity against Candida krusei after 48 hrs. In kind it is functional. In a few lines: as §1
Test [11] has as its system Candida dubliniensis. In words: Antifungal activity against Candida dubliniensis after 48 hrs. It counts as functional. In a few lines: as §1
A short description of test [12]: Inhibition of Candida albicans SC5314 FAS by spectrophotometry.
Test [13] has as its system Saccharomyces cerevisiae. In words: Antifungal activity against Saccharomyces cerevisiae after 24 hrs. In kind it is functional. In outline:
as §1

Test [14] deals with Meyerozyma guilliermondii. In words: Antifungal activity against Candida guilliermondii after 24 hrs. In kind it is functional. In a few lines: as §1
Test [15] deals with Candida albicans. In words: Antifungal activity against Candida albicans after 48 hrs. It counts as functional. In outline:
as §1

Test [16] relates to Candida tropicalis. In words: Antifungal activity against Candida tropicalis after 48 hrs. It counts as functional. In outline: as §1
Test [17] concerns Clavispora lusitaniae. In words: Antifungal activity against Candida lusitaniae after 48 hrs. In kind it is functional. In a few lines: as §1
Test [18] concerns Papiliotrema laurentii. In words: Antifungal activity against Cryptococcus laurentii after 48 hrs. It counts as functional. In outline:
as §1

Test [19] relates to Candida albicans. In words: Antifungal activity against Candida albicans by microdilution spectrophotometric method in presence of mysteric acid. In kind it is functional. In outline: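 Growth inhibition of C. albicans in a medium supplemented with 1.0% Tween 40 and 0.03% mysteric acid (long-chain fatty acids).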
Test [20] concerns Candida tropicalis. In words: Antifungal activity against Candida tropicalis after 24 hrs. It counts as functional. In a few lines: as §1
The test system of test [21] is Candida parapsilosis. In words: Antifungal activity against Candida parapsilosis after 48 hrs. In kind it is functional. Particulars: Lodderomyces parapsilosis. In outline:
as §1

Test [22] has as its system Meyerozyma guilliermondii. In words: Antifungal activity against Candida guilliermondii after 48 hrs. In kind it is functional. In a few lines: as §1
Test [23] has as its system Pichia kudriavzevii. In words: Antifungal activity against Candida krusei after 24 hrs. It counts as functional. In a few lines: as §1
In test [24] the test system is Cryptococcus neoformans. In words: Antifungal activity against Cryptococcus neoformans after 24 hrs. It counts as functional. In outline: as §1
In test [25] the test system is Nakaseomyces glabratus. In words: Antifungal activity against Candida glabrata after 48 hrs. In kind it is functional. In outline: as §1
The subject of test [26] is Cryptococcus neoformans. In words: Antifungal activity against Cryptococcus neoformans after 48 hrs. It counts as functional. In a few lines: as §1
The subject of test [27] is Candida albicans. In words: Antifungal activity against Candida albicans assessed as hazy zone of inhibition by disk diffusion assay. In kind it is functional. In outline:
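Disk diffusion on C. albicans; the zone of growth inhibition around the disk is read and reported as diameter in mm.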
Background: In agar diffusion tests the substance spreads into inoculated agar from a disc or well.

Chain of Fatty acid synthase (P49327 whole entry): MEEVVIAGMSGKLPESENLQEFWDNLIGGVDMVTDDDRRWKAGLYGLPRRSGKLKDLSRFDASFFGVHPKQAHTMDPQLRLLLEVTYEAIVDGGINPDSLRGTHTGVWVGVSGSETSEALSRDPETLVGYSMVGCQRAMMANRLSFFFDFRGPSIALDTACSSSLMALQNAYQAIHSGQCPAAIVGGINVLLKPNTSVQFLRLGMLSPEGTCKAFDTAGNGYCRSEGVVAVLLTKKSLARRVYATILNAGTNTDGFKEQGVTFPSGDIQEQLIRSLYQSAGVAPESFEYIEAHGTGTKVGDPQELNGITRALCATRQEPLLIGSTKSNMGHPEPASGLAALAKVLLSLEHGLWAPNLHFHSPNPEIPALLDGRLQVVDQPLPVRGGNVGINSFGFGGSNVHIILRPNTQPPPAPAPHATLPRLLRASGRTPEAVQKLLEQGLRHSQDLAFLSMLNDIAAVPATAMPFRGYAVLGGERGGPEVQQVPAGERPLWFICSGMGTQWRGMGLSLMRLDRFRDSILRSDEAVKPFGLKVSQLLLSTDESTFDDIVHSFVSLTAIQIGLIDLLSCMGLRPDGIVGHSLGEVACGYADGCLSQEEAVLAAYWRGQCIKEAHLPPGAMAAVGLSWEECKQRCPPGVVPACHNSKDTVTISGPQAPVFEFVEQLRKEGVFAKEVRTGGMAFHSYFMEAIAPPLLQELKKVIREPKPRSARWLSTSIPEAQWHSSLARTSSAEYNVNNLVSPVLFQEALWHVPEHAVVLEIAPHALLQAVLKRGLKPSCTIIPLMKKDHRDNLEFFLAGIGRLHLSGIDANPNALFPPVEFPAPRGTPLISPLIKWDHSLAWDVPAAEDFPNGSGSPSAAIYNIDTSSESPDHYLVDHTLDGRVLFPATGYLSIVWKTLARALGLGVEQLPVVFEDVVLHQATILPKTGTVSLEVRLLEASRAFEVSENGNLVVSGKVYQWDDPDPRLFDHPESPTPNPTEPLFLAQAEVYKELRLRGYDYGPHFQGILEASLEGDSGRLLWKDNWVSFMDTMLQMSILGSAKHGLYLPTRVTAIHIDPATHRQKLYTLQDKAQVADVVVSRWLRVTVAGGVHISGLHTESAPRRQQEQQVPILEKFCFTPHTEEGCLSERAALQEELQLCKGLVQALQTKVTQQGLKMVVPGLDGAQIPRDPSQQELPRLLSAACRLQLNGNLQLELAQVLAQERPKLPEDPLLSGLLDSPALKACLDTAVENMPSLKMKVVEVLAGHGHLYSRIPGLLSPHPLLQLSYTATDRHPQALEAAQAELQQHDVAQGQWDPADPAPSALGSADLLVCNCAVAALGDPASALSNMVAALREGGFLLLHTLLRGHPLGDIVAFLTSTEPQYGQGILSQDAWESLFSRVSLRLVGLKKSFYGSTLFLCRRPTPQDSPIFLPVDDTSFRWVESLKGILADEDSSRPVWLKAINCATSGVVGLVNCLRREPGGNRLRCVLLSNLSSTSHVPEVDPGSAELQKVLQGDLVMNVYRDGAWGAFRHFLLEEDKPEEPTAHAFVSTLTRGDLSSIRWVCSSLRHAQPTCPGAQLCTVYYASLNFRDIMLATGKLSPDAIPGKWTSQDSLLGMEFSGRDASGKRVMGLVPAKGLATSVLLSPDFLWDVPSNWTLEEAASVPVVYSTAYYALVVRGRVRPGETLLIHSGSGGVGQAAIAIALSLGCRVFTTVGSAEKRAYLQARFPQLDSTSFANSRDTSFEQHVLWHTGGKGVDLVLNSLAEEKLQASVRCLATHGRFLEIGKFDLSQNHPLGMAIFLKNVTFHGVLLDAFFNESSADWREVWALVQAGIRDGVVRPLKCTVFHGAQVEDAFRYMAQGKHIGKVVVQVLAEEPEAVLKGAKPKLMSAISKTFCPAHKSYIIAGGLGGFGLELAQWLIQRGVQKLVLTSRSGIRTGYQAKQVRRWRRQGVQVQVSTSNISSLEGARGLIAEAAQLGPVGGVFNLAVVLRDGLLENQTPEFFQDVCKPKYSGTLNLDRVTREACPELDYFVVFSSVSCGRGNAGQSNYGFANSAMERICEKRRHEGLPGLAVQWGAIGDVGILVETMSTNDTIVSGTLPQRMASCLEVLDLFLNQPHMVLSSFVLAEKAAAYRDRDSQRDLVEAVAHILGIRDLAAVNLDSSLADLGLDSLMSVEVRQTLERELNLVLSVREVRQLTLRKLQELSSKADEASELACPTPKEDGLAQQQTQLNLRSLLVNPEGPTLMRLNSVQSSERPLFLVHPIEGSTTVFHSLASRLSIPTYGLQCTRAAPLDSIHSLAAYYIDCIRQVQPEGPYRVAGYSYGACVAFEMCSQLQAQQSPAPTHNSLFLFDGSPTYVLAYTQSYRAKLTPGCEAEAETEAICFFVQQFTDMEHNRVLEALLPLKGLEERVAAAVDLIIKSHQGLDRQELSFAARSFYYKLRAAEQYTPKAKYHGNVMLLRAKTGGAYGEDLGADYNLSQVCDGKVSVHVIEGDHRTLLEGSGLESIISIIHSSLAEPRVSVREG

By IC50 is commonly meant the concentration at which inhibition is half-maximal. Lower therefore signals inhibition by little substance. What is called MIC is the lowest concentration that inhibits growth of the organism. Broadly, the MFC is the lowest tested concentration that kills the fungus rather than only halting it. High values mean weaker fungicidal potency, low ones greater fungicidal potency. Turning to `C/C=C/C=C/C=C/C1=CC2=CC(=O)[C@](C)(OC(=O)C[C@H](C)O)C(=O)C2=CO1`, the IC50 is over 2700 µM against Fatty acid synthase and 250 µg/mL (≈ 675 µM) in test [12]. In addition, the MIC is under 1.6 µg/mL against Papiliotrema laurentii [1]; 25 µg/mL (≈ 67.5 µM) with Nakaseomyces glabratus [3]; 7.8 µg/mL (≈ 21.1 µM) in the test with Candida albicans [4]; 12.5 µg/mL (≈ 33.7 µM) against Candida dubliniensis [5]; 16.3 µg/mL (≈ 44 µM) in the test with Clavispora lusitaniae [6]; 3.13 µg/mL (≈ 8.45 µM) against Candida albicans [7]. For the same compound, the MIC in the test on Saccharomyces cerevisiae [8] is 25 µg/mL (≈ 67.5 µM); against Candida parapsilosis [9] it was 14.8 µg/mL (≈ 40 µM); in the test on Pichia kudriavzevii [10], 50 µg/mL (≈ 135 µM); against Candida dubliniensis [11], 12.5 µg/mL (≈ 33.7 µM); in the test with Saccharomyces cerevisiae [13], 8.2 µg/mL (≈ 22.1 µM); in test [14] it was under 1.6 µg/mL. Further, the MIC was 7.8 µg/mL (≈ 21.1 µM) against Candida albicans [15]; 6.25 µg/mL (≈ 16.9 µM) against Candida tropicalis [16]; 41.6 µg/mL (≈ 112 µM) against Clavispora lusitaniae [17]; under 1.6 µg/mL in the test on Papiliotrema laurentii [18]; 50 µg/mL with Candida albicans [19]; 6.25 µg/mL (≈ 16.9 µM) against Candida tropicalis [20]. Further, the MIC in the test on Candida parapsilosis [21] is 50 µg/mL (≈ 135 µM); in test [22], 1.6 µg/mL (≈ 4.32 µM); in the test on Pichia kudriavzevii [23], 25 µg/mL (≈ 67.5 µM); in the test with Cryptococcus neoformans [24] it was under 1.6 µg/mL; with Nakaseomyces glabratus [25], 50 µg/mL (≈ 135 µM); in the test on Cryptococcus neoformans [26], under 1.6 µg/mL. Besides, the “inhibition zone (IZ)” value with Candida albicans [2] worked out at 10 mm. Moreover, the MFC against Candida albicans [7] is 6.25 µg/mL (≈ 16.9 µM).

Regarding `C/C=C/C=C/C=C/C1=CC2=CC(=O)[C@](C)(OC(=O)C[C@H](C)O)C(=O)C23OC3O1` (stereo not given in full), the IC50 was over 2590 µM on Fatty acid synthase and 160 µg/mL (≈ 414 µM) in test [12]. For the same compound, the outcome in the test on Papiliotrema laurentii [1] was Active. Besides, in the test with Candida albicans [2], the “inhibition zone (IZ)” value is 8 mm. Moreover, the MIC is 29.2 µg/mL (≈ 75.6 µM) in the test on Nakaseomyces glabratus [3]; 3.9 µg/mL (≈ 10.1 µM) with Candida albicans [4]; 9.4 µg/mL (≈ 24.3 µM) in the test with Candida dubliniensis [5]; 8.3 µg/mL (≈ 21.5 µM) in the test with Clavispora lusitaniae [6]; 6.25 µg/mL (≈ 16.2 µM) against Candida albicans [7]; 20.3 µg/mL (≈ 52.5 µM) in the test with Saccharomyces cerevisiae [8]. Further, the MIC in the test with Candida parapsilosis [9] is 15.6 µg/mL (≈ 40.4 µM); with Pichia kudriavzevii [10], 25 µg/mL (≈ 64.7 µM); with Candida dubliniensis [11], 18.8 µg/mL (≈ 48.7 µM); in the test on Saccharomyces cerevisiae [13], 5.9 µg/mL (≈ 15.3 µM); in test [14] it was under 1.6 µg/mL; against Candida albicans [15], 7.8 µg/mL (≈ 20.2 µM). Moreover, the MIC worked out at 37.5 µg/mL (≈ 97 µM) against Clavispora lusitaniae [17]; 6.25 µg/mL (≈ 16.2 µM) in the test with Papiliotrema laurentii [18]; 50 µg/mL in the test with Candida albicans [19]; 62.5 µg/mL (≈ 162 µM) against Candida parapsilosis [21]; 1.6 µg/mL (≈ 4.14 µM) in [22]; 12.5 µg/mL (≈ 32.3 µM) in the test on Pichia kudriavzevii [23]. The values for the MIC in the test on Cryptococcus neoformans [24], against Nakaseomyces glabratus [25] and in the test on Cryptococcus neoformans [26] were 25 µg/mL (≈ 64.7 µM), 83.3 µg/mL (≈ 216 µM) and 3.12 µg/mL (≈ 8.07 µM), respectively. In the test with Candida albicans [7], this compound had an MFC of 25 µg/mL (≈ 64.7 µM).

As to `C/C=C/C/C=C/CCC(=O)[C@H]1O[C@H]1C(N)=O` [CERULENIN], the IC50 against Fatty acid synthase is 2.24 µM; in [12], 0.5 µg/mL (≈ 2.24 µM). The compound also displayed an MFC in the test with Candida albicans [7] of 5 µg/mL (≈ 22.4 µM). Also, the MIC was 5 µg/mL (≈ 22.4 µM) with Candida albicans [7] and over 1000 µg/mL in the test with Candida albicans [19]. The “inhibition zone (IZ)” value in the test on Candida albicans [27] was 20 mm.
